C8 TRAIL sens – sensitizes caspase-8 expressing cells to TRAIL. 360,000 tested, 1% active. inhibition (viability loss, TRAIL sensitization), % at 10 µM. NB7+C8 cells + TRAIL, ATPlite viability luminescence. AID 624354;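 active = compounds causing at least 50% loss of cell viability in the single-dose screen, relative to plate controls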
PPC-1+TRAIL kill – compounds killing PPC-1 cancer cells with TRAIL present (potentiator screen, no TRAIL-free arm) | 220,000 tested, 0.41% active | PPC-1 cells + TRAIL, ATPLite viability luminescence | cell killing (% activity), % at 4 µM or 5 µM | AID 1443;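 active = cell killing above 50% in the first pass at 4 µM, then a duplicate retest at 5 µM averaging 50% or more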;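 also: plate controls were cells with TRAIL plus DMSO for no effect and medium-only wells lacking cells for full effect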
FLuc stim CS – firefly luciferase counter-screen for stimulation assays | P08659 | ATPlite luciferase biochemical, luminescence, 10 min; 0 = ATP-free wells, 1 = DMSO control | activation factor at 10 µM | 200,000 tested, under 10 active | AID 1027;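 active = luciferase activation factor, scaled between plate controls, of at least 2 with compound at 10 µM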
Target sequence (P08659 whole entry, looked up): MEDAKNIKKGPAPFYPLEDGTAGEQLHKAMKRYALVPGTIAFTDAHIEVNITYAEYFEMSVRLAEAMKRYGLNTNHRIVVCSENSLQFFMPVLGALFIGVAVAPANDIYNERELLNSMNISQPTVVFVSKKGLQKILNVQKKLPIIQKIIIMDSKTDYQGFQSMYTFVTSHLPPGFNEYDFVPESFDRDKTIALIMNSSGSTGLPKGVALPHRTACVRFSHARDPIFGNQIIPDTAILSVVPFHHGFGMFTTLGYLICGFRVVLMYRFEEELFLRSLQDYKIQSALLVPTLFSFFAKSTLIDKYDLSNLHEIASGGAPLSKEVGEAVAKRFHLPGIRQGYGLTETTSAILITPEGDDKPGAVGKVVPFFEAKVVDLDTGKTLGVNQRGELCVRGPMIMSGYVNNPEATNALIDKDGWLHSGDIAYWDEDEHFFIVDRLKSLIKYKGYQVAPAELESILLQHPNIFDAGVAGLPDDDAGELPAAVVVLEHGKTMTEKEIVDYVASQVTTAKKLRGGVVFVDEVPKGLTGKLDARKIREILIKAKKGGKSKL
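Assay system: Luciferase/luciferin detection reagent, cell-free biochemical luciferase assay / Read-out: luciferase activation / Benchmarks: No-ATP low control, compound-free enzyme-plus-ATP high control / Medium: PBS buffer for ATP / Detection: luminescence measurement of luciferase light output / Schedule: 10 min at ambient temperature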
HSP90 inh – inhibitors of HSP90 luciferase refolding in rabbit reticulocyte lysate; AID 1789; 290,000 tested, 0.91% active; luciferase refolding luminescence, 3 h; inhibition, % at 5.6 µM;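 active = inhibition above the screen-wide mean plus 3 SD, computed separately per campaign, cut at about 16% in these data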;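 also: 0% = DMSO wells and 100% = 60 µM geldanamycin wells; inhibitors lower the luminescence because luciferase stays unfolded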
FLuc inh counter – counter-screen for luciferase assay inhibitors: firefly luciferase inhibition; ATPLite firefly luciferase biochemical luminescence, 10 min; inhibition, % at 10 µM; 200,000 tested, 1.5% active;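 active = inhibition above about 50% when tested at 10 µM, limit read from the data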
An asterisk follows results filed as active. Hits are enriched below; roughly 2% of the tested compounds scored in any of these assays.

`O=C(N/N=C/c1ccccc1Cl)c1ccc(F)cc1` gave C8 TRAIL sens 44.6, PPC-1+TRAIL kill 28.7, FLuc stim CS 0.2, HSP90 inh -2.3 and FLuc inh counter 78.3*.
For CC(C)N1CCC1(C)C(=O)Nc1cccc(C#N)c1 (stereo not drawn) the results were C8 TRAIL sens 2.3.
For Cc1nc(C(F)(F)F)ccc1C(=O)N1CCC1(C)C(=O)NS(C)(=O)=O (stereo not drawn) the results were C8 TRAIL sens -10.8.
For N/C(=N\OC(=O)c1ccc(Cl)c(Cl)c1)c1cccnc1 the results were C8 TRAIL sens 83.1*, PPC-1+TRAIL kill 15.3, FLuc stim CS 0.5, HSP90 inh 1.1 and FLuc inh counter 46.1.
For O=C1C=C(Nc2cccnc2)c2ccccc2C1=O the results were C8 TRAIL sens 70.0*.
Screening O=C(O/N=C(/c1ccccc1)c1ccncc1)c1ccc(F)cc1 returned C8 TRAIL sens -1.3, PPC-1+TRAIL kill 16.8, FLuc stim CS 1, HSP90 inh -0.4 and FLuc inh counter -2.5.
For COc1cc(OC)cc(C(=O)N=c2sc3ccccc3n2C)c1 the results were C8 TRAIL sens -1.5, PPC-1+TRAIL kill 5.7, FLuc stim CS 0.8, HSP90 inh 2.1 and FLuc inh counter 18.2.
For Cc1ccccc1Nc1nc(N)nc(CCl)n1 the results were C8 TRAIL sens 90.9*, PPC-1+TRAIL kill 13.8 and HSP90 inh 3.2.
Screening Cc1sc(N)nc1-c1ccc2c(c1)OCCO2 returned C8 TRAIL sens -0.9 and HSP90 inh 1.1.
`O=C1OC2(CCCCC2)OC(=O)C1=CNc1ccc2c(c1)OCO2` gave C8 TRAIL sens -7.9, PPC-1+TRAIL kill 18.3, FLuc stim CS 0.9, HSP90 inh 3.3 and FLuc inh counter 7.2.
Screening O=C(Nc1ccc(F)c(Cl)c1)c1cc(C2CCCCN2C(=O)c2cccs2)on1 (stereo not drawn) returned C8 TRAIL sens 10.4.
Screening CC1CCCC(NC(=O)CN2C(=O)NC(C)(c3cc(F)ccc3F)C2=O)C1C (stereo not drawn) returned C8 TRAIL sens 6.3.
Screening Cc1ccn2cc(-c3cccc(NC(=O)C(C)C)c3)nc2c1 returned C8 TRAIL sens 23.4, PPC-1+TRAIL kill 2.6, FLuc stim CS 0.4, HSP90 inh 11.9 and FLuc inh counter 57.2*.
`CS(=O)(=O)c1ncc(Cl)c(C(=O)Nc2ccc(OC(F)F)cc2)n1` gave C8 TRAIL sens 72.4* and HSP90 inh -1.1.
Cc1cc(C(=O)CSc2cccc[n+]2[O-])c(C)n1-c1ccccc1 was read as C8 TRAIL sens 46.0, PPC-1+TRAIL kill 38.2, FLuc stim CS 0.2, HSP90 inh 8.8 and FLuc inh counter 80.3*.
`COC(=O)c1ccc(NC(=O)C(=O)N2CCCC2)cc1` gave C8 TRAIL sens 24.8, PPC-1+TRAIL kill -4.1, FLuc stim CS 0.8, HSP90 inh 16.5* and FLuc inh counter 21.5.
For Cc1cccc(/C(N)=N/OC(=O)c2ccco2)c1 the results were C8 TRAIL sens 21.5, PPC-1+TRAIL kill 15.7, FLuc stim CS 0.4, HSP90 inh 0.7 and FLuc inh counter 55.6*.
For Cc1cc(NCc2ccccc2)n2ncc(-c3ccccc3)c2n1 the results were C8 TRAIL sens 26.2 and HSP90 inh 1.9.
For COc1cccc(CNC(=O)[C@@H]2CCCN2C(=O)[C@H]2CCCCN2C(=O)c2ccc(Cl)cc2)c1 the results were C8 TRAIL sens -1.3.
For Oc1ccccc1-c1cc(-c2cccc(F)c2)n[nH]1 the results were C8 TRAIL sens 4.0, PPC-1+TRAIL kill 16.2, FLuc stim CS 0.9, HSP90 inh -4.2 and FLuc inh counter 10.7.
Cn1c(=O)c2cc(NC(=O)CCc3cccnc3)ccc2n1Cc1cccc(C(F)(F)F)c1 was read as C8 TRAIL sens -1.1.
Screening COc1cc(C(=O)Nc2cccc(-c3cn4cccnc4n3)c2)cc(OC)c1OC returned C8 TRAIL sens -4.0, PPC-1+TRAIL kill 16.7, FLuc stim CS 0.9, HSP90 inh -6.0 and FLuc inh counter 9.0.
Screening CNC[C@@H](CC1CCCCC1)NC[C@H](CC(C)C)NCCc1cccc(C(F)(F)F)c1 returned C8 TRAIL sens 92.2* and HSP90 inh -0.9.
Screening CS(=O)(=O)c1ccc(C(=O)OCC(=O)N2CCN(CCC3CCCCC3)CC2)cc1[N+](=O)[O-] returned C8 TRAIL sens 88.7*.
CCC[C@H](CN[C@@H](CNC)[C@H](C)CC)NCCc1cc(C(F)(F)F)cc(C(F)(F)F)c1 was read as C8 TRAIL sens 87.7* and HSP90 inh 0.9.
`CC(C)[C@H](NS(=O)(=O)c1ccccc1)C(=O)Nc1ccccc1N1CCOCC1` gave C8 TRAIL sens -4.6.
CCC(C(N)=O)N1C(=O)C2C3CCC(C3)C2C1=O (stereo not drawn) was read as C8 TRAIL sens 10.3.
For Cc1ccc(C(=O)NCCSC(C)(C)C)cc1[N+](=O)[O-] the results were C8 TRAIL sens -4.4, PPC-1+TRAIL kill 35.0, FLuc stim CS 1, HSP90 inh -4.0 and FLuc inh counter 2.9.
`O=C(CCN=C1NS(=O)(=O)c2ccccc21)OCc1nnc(-c2ccccc2)o1` gave C8 TRAIL sens 24.5.
For O=C(/C=C/Nc1cccc([N+](=O)[O-])c1)c1cccs1 the results were C8 TRAIL sens 2.0, PPC-1+TRAIL kill 6.2, FLuc stim CS 0.5, HSP90 inh -0.7 and FLuc inh counter 50.8*.
Screening NC(=O)CSc1nnc(CSc2ncccn2)n1-c1ccccc1 returned C8 TRAIL sens -7.1, PPC-1+TRAIL kill 21.9, FLuc stim CS 1.1, HSP90 inh -3.3 and FLuc inh counter -7.0.
Screening Cc1cccc(CC(=O)Nc2ccc(C(=O)N3CCOCC3)cc2)c1 returned C8 TRAIL sens -19.7 and HSP90 inh -5.0.
`Cc1cc(C)cc(N2C(N)=NC(N)=NC2c2cccc(Cl)c2)c1` (stereo not drawn) gave C8 TRAIL sens 68.7* and HSP90 inh 4.9.
For CCOc1ccccc1NC(=O)C1CCN(C(=O)c2cccs2)CC1 the results were C8 TRAIL sens -3.0, PPC-1+TRAIL kill 5.4, FLuc stim CS 1.1, HSP90 inh 3.5 and FLuc inh counter -9.9.
`C=CCn1c(O)c(/C=C2\C=NN=C2c2ccccc2)sc1=S` gave C8 TRAIL sens 8.4, PPC-1+TRAIL kill 6.8 and HSP90 inh 1.5.
Screening CCOc1ccc2nc(NC(=O)CSc3nnc(-c4ccncc4)n3CC3CCCO3)sc2c1 (stereo not drawn) returned C8 TRAIL sens 45.5, PPC-1+TRAIL kill 33.5, FLuc stim CS 0.3 and FLuc inh counter 67.6*.
N/C(=N\OC(=O)C1CCCCC1)c1ccccn1 was read as C8 TRAIL sens 5.3, PPC-1+TRAIL kill 9.0, FLuc stim CS 0.3, HSP90 inh 2.7 and FLuc inh counter 72.4*.
COc1cccc2cc(-c3nnc(-c4ccccc4)o3)c(=O)oc12 was read as C8 TRAIL sens 38.1, FLuc stim CS 0.1, HSP90 inh 4.2 and FLuc inh counter 91.3*.
Screening Cc1ccccc1NC(=O)c1nc(S(C)(=O)=O)ncc1Cl returned C8 TRAIL sens -0.5 and HSP90 inh 4.5.

Compound activity: PubChem, several laboratories
